Reference: ChEMBL document CHEMBL1123859, “Substituted arylmethyl phenyl ethers. 1. A novel series of 5-lipoxygenase inhibitors and leukotriene antagonists” (J Med Chem, 1987)

Key:
[1] = target: T1, Polyunsaturated fatty acid 5-lipoxygenase (Rattus norvegicus) (UniProt P12527); experiment: Percent inhibition of rat neutrophil 5- Lipoxygenase (5-LO) at 100 uM
T1 sequence (whole entry): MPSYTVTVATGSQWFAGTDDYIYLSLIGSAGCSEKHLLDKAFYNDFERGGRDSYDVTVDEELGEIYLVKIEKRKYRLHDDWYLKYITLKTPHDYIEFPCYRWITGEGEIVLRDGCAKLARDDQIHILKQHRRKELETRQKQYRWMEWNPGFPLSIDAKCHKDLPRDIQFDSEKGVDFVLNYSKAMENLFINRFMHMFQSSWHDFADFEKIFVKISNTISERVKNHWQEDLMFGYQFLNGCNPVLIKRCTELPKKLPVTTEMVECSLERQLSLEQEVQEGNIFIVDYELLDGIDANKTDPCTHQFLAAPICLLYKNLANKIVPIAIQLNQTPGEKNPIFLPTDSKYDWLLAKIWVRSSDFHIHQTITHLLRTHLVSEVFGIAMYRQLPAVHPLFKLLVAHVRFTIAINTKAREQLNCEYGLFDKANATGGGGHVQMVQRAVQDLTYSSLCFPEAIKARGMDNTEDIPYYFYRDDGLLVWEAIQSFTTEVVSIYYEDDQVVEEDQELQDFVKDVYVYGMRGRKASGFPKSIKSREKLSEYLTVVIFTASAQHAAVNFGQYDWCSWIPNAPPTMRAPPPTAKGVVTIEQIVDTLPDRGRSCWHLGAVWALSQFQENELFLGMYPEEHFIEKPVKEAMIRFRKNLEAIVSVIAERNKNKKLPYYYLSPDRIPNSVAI
Outline: (§1)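 Approximately 2 × 10^6 glycogen-elicited rat neutrophils in buffer were incubated for 3 min with 4 μM [14C]arachidonic acid and 0.8 μM calcium ionophore A23187. Net 5-HETE was taken as the cell-containing control minus the buffer-only blank. […] Each assay was run in triplicate.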

Cavia porcellus [2] = species on record: Cavia porcellus; experiment: Percent inhibition of LTC4-induced contraction in guinea pig parenchymal strip test, at a concentration of 20 uM; format: functional
Outline: (§2)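 Guinea pig lung parenchymal strips were held in a tissue bath. Repeated 1 μM histamine challenges gave a control response used to normalize all later responses. Compounds were first checked at 30 μM alone for intrinsic activity. After preincubation (usually 5 min), strips were challenged with 0.2 nM LTC4. Inhibition of the contraction was scored, and 20% or less counted as ineffective.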

[3] = target: T1, Polyunsaturated fatty acid 5-lipoxygenase (Rattus norvegicus); experiment: IC50 for inhibition of rat neutrophil 5-lipoxygenase (5-LO)
Cavia porcellus [4] = species on record: Cavia porcellus; experiment: Percent inhibition of LTC4-induced contraction in guinea pig parenchymal strip test, at a concentration of 30 uM; format: functional; outline: as §2
[5] = target: T2, Polyunsaturated fatty acid 5-lipoxygenase (Rattus norvegicus, UniProt P12527); experiment: Inhibition of rat neutrophil 5- Lipoxygenase (5-LO); details: read-out: I50
T2 sequence (P12527 whole entry): T1 sequence (whole entry)
Outline: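 Approximately 2 × 10^6 glycogen-elicited rat neutrophils in buffer were incubated for 3 min with 4 μM [14C]arachidonic acid and 0.8 μM calcium ionophore A23187. Net 5-HETE was taken as the cell-containing control minus the buffer-only blank. Each assay was run in triplicate.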

Cavia porcellus [6] = species on record: Cavia porcellus; experiment: Percent inhibition of LTC4-induced contraction in guinea pig parenchymal strip test, at a concentration of 10 uM; format: functional; outline: as §2
[7] = target: T2, Polyunsaturated fatty acid 5-lipoxygenase; experiment: Inhibition of rat neutrophil 5- Lipoxygenase (5-LO),; details: read-out: I50; outline: as §1
Cavia porcellus [8] = species on record: Cavia porcellus; experiment: Percent inhibition of LTC4-induced contraction in guinea pig parenchymal strip test, at a concentration of 12 uM; format: functional; outline: as §2
Cavia porcellus [9] = species on record: Cavia porcellus; experiment: Percent inhibition of LTC4-induced contraction in guinea pig parenchymal strip test, at a concentration of 100 uM; format: functional; outline: as §2
Cavia porcellus [10] = species on record: Cavia porcellus; experiment: Percent inhibition of LTC4-induced contraction in guinea pig parenchymal strip test, at a concentration of 19 uM; format: functional; outline: as §2
Cavia porcellus [11] = species on record: Cavia porcellus; experiment: Percent inhibition of LTC4-induced contraction in guinea pig parenchymal strip test, at a concentration of 3.6 uM; format: functional; outline: as §2
Cavia porcellus [12] = species on record: Cavia porcellus; experiment: Percent inhibition of LTC4-induced contraction in guinea pig parenchymal strip test, at a concentration of 40 uM; format: functional; outline: as §2
Cavia porcellus [13] = species on record: Cavia porcellus; experiment: Percent inhibition of LTC4-induced contraction in guinea pig parenchymal strip test, at a concentration of 15 uM; format: functional; outline: as §2
Cavia porcellus [14] = species on record: Cavia porcellus; experiment: Percent inhibition of LTC4-induced contraction in guinea pig parenchymal strip test, at a concentration of 9 uM; format: functional; outline: as §2
Cavia porcellus [15] = species on record: Cavia porcellus; experiment: Percent inhibition of LTC4-induced contraction in guinea pig parenchymal strip test, at a concentration of 22 uM,; format: functional; outline: as §2
Cavia porcellus [16] = species on record: Cavia porcellus; experiment: Percent inhibition of LTC4-induced contraction in guinea pig parenchymal strip test, at a concentration of 8 uM; format: functional; outline: as §2

| IC50 [3] [µM] | SMILES | inhibition at 30 µM (Cavia porcellus [4]) [%] | other results |
| --- | --- | --- | --- |
| 4.8 | CCCCCC(O)c1cccc(OCc2ccc(OCC(=O)OC)cc2)c1 (centres undefined) | – | – |
| 30 | CCCCCC(O)c1cccc(OCc2cccc(C#N)n2)c1 (centres undefined) | – | inhibition at 10 µM (Cavia porcellus [6]): 36% |
| 3.2 | CCCCCC(O)c1cccc(OCc2ccc(C(=O)OC)cc2)c1 (centres undefined) | – | inhibition at 10 µM (Cavia porcellus [6]): 0% |
| 5 | CCCCCC(O)c1cccc(OCc2ccc3ccccc3c2)c1 (centres undefined) | 10 | – |
| 36 | CCCCCC(O)c1cccc(OCc2cccc(CN)c2)c1 (centres undefined) | 0 | – |
| 17 | CCCCCC(O)c1cccc(OCc2cccc(C#N)c2)c1 (centres undefined) | – | inhibition at 10 µM (Cavia porcellus [6]): 3% |
| 2.5 | CCCCCC(O)c1cccc(OCc2cccc(CC(=O)O)c2)c1 (centres undefined) | – | inhibition at 40 µM (Cavia porcellus [12]): 50% |
| 6.7 | CCCCCC(O)c1cccc(COc2ccccc2)c1 (centres undefined) | 19 | – |
| 2.7 | CCCCCC(O)c1cccc(OCc2cccnc2)c1 (centres undefined) | – | inhibition at 9 µM (Cavia porcellus [14]): 50% |
| 2.7 | CCCCCC(O)c1cccc(OCc2ccncc2)c1 (centres undefined) | – | inhibition at 100 µM (Cavia porcellus [9]): 50% |
| 1.2 | CCCCCC(O)c1cccc(Oc2ccccc2)c1 (centres undefined) | 50 | – |
| 2.7 | CCCCCC(O)c1cccc(OCc2ccccc2)c1 (centres undefined) | – | inhibition at 100 µM (Cavia porcellus [9]): 10% |
| 5.8 | CCCCCC(O)c1cccc(OCc2cccc(CC(=O)OC)c2)c1 (centres undefined) | 19 | – |
| 2 | CCCCCC(O)c1cccc(OCc2cccc(C(N)=O)c2)c1 (centres undefined) | – | inhibition at 10 µM (Cavia porcellus [6]): 0% |
| 4 | CCCCCC(O)c1cccc(OCc2cccc(C=O)c2)c1 (centres undefined) | – | – |
| 0.5 | CCCCCC(O)c1cccc(OCc2ccccn2)c1 (centres undefined) | 37 | – |
| 0.35 | CCCCCC(O)c1cccc(Oc2ccc3ccccc3n2)c1 (centres undefined) | 26 | – |
| 30 | CCCCCC(O)c1cccc(OCc2ccccc2C(=O)O)c1 (centres undefined) | – | inhibition at 20 µM (Cavia porcellus [2]): 50% |
| 21 | CCCCCC(O)c1cccc(OCc2ccc(C(=O)O)cc2)c1 (centres undefined) | 22 | – |
| 0.6 | CCCCCC(O)c1cccc(OCc2ccccc2C(=O)OC)c1 (centres undefined) | 23 | – |

More lines, now with the values behind:

| SMILES | IC50 [3] [µM] | inhibition at 30 µM (Cavia porcellus [4]) [%] | other results |
| --- | --- | --- | --- |
| CCCCCC(O)c1cccc(O)c1 (centres undefined) | – | – | inhibition [1]: 43% |
| CCCCCC(O)c1ccccc1OCc1cccc(C(=O)OC)c1 (centres undefined) | 3.2 | – | inhibition at 20 µM (Cavia porcellus [2]): 50% |
| CCCCC(C)C(O)c1cccc(OCc2ccccc2)c1 (centres undefined) | 3 | 0 | – |
| CCCCC(C)(C)C(O)c1cccc(OCc2ccccc2)c1 (centres undefined) | 2.5 | – | – |
| CCCCC[C@H](O)/C=C/C=C\C/C=C\C/C=C\CCCC(=O)O [ICOMUCRET] | – | – | IC50 [5]: 1.45 µM |
| CCCCCC(OC(C)=O)c1cccc(OCc2cccc(C(=O)OC)c2)c1 (centres undefined) | 5 | 5 | – |
| CCCCC(OC1CCCCO1)c1cccc(OCc2ccccc2C(=O)OC)c1 (centres undefined) | 14 | – | – |
| CCCC/C=C/c1ccc(OCc2cccc(C(=O)OC)c2)cc1 | > 100 | 26 | – |
| CCCCCC(OC1CCCCO1)c1cccc(OCc2cccc(C(=O)OC)c2)c1 (centres undefined) | 23 | 0 | – |
| CCCCC(C)(C)C(=O)c1cccc(OCc2ccccc2)c1 | – | 11 | IC50 [7]: 7.5 µM |
| CCCCCC(O)c1cccc(/C=C/c2ccccc2)c1 (centres undefined) | 4.5 | 12 | – |
| CCCCCC(NC)c1cccc(OCc2ccccc2)c1 (centres undefined) | 22 | 50 | – |
| CCCCCC(=O)c1cccc(OCc2cccc(C#N)c2)c1 | – | -30 | IC50 [5]: 6 µM |
| CCCCC(C)(C)C(O)c1cccc(OCc2cccc(C(=O)OC)c2)c1 (centres undefined) | – | 0 | IC50 [5]: 2 µM |
| CCCCCC(O)c1cccc(OCc2cccc(C(F)(F)F)c2)c1 (centres undefined) | – | 10 | IC50 [5]: 4 µM |
| CCCC/C=C\c1cccc(OCc2ccc3ccccc3n2)c1 | > 10 | – | inhibition at 12 µM (Cavia porcellus [8]): 50% |
| CCCCC(C)(C)C(C)(O)c1cccc(OCc2ccccc2)c1 (centres undefined) | 2.4 | 10 | – |
| CCCCCC(O)c1cccc(OCc2cccc(C(=O)O)n2)c1 (centres undefined) | – | 50 | IC50 [7]: 5 µM |

| SMILES | IC50 [3] [µM] | inhibition at 30 µM (Cavia porcellus [4]) [%] | other results |
| --- | --- | --- | --- |
| CCCCCC(O)c1cccc(OCc2cccc(C(=O)O)c2)c1 (centres undefined) | – | 30 | IC50 [7]: 20.5 µM |
| CCCCCC(O)c1cccc(OCc2cccc(C(=O)OC)n2)c1 (centres undefined) | – | – | IC50 [5]: 1.9 µM |
| CCCCCC(O)c1cccc(/C=C\c2ccccc2)c1 (centres undefined) | 6.4 | 5 | – |
| CCCCCC(=O)c1cccc(OCc2ccccc2)c1 | 2 | – | inhibition at 100 µM (Cavia porcellus [9]): 50% |
| CCCCC(O)c1cccc(OCc2ccccc2C(=O)O)c1 (centres undefined) | 10 | – | inhibition at 19 µM (Cavia porcellus [10]): 50% |
| CCCCCC(OC)c1cccc(OCc2cccc(C(=O)OC)c2)c1 (centres undefined) | 10 | 22 | – |
| CCCCCC(O)c1cccc(OCc2ccc3ccccc3n2)c1 (centres undefined) [REV-5901] | – | – | inhibition at 3.6 µM (Cavia porcellus [11]): 50% |
| CCCCCC(=O)c1cccc(/C=C\c2ccccc2)c1 | 45 | -20 | – |
| CCCCC(O)c1cccc(OCc2ccccc2CO)c1 (centres undefined) | – | – | IC50 [5]: 4 µM; inhibition at 15 µM (Cavia porcellus [13]): 50% |
| CCCCCC(C)(O)c1cccc(OCc2ccccc2)c1 (centres undefined) | 1 | 10 | – |
| CCCCCC(C)(O)c1cccc(OCc2ccccn2)c1 (centres undefined) | – | – | IC50 [5]: 0.43 µM; inhibition at 22 µM (Cavia porcellus [15]): 50% |
| CCCCCC(=O)c1cccc(OCc2ccc3ccccc3n2)c1 | – | – | IC50 [5]: 0.37 µM; inhibition at 20 µM (Cavia porcellus [2]): 50% |
| CCCC/C=C(/C)c1ccccc1OCc1cccc(C(=O)OC)c1 | 5 | 7 | – |
| CCCCCC(C)(O)c1cccc(OCc2ccc3ccccc3n2)c1 (centres undefined) | – | – | IC50 [5]: 0.13 µM; inhibition at 8 µM (Cavia porcellus [16]): 50% |
| CCCCC(O)c1cccc(OCc2ccccc2C(=O)OC)c1 (centres undefined) | 2.5 | 35 | – |
| CCCCCC(=O)c1cccc(OCc2cccc(C(N)=O)c2)c1 | 0.6 | 5 | – |
| CCCCCC(O)c1cccc(OCc2cccc(C(=O)OC)c2)c1 (centres undefined) | – | 20 | IC50 [7]: 1 µM |
| CCCCCC(=O)c1cccc(/C=C/c2ccccc2)c1 | > 100 | 0 | – |
